Ecoli tolC – growth inhibitors of E. coli tolC mutant, primary screen, strain BW25113 ΔtolC::kan, 384-well | growth inhibition, % at 10 µM (by protocol) | OD615 | 65,000 tested, 2.2% active;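 active = growth inhibition at or above a cutoff equal to the mean over every tested compound plus 3 SD, cut at about 60% in these data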;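 also: growth measured after 20 h incubation at 37 °C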
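Test system: tolC-deleted E. coli BW25113 | Medium: LB with kanamycin 50 µg/mL | Compound dosing: Single concentration, 10 µM final per compound | Schedule: 37 °C, 20 h exposure | Measured by: OD at 615 nm | Evaluation: Percent growth inhibition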
Candida biofilm – clotrimazole potentiators killing Candida biofilms, primary screen, with clotrimazole, Alamar Blue | 85,000 tested, 0.14% active | C. albicans biofilm + clotrimazole | AID 834, 2007 | inhibition, % at 6 µM;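 active = inhibition above 20%; inactive = inhibition below 20%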;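 also: preformed 24 hr biofilms exposed to compound for 48 hr; 0% = biofilm without compound and 100% = blank killed by clotrimazole plus chlorhexidine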
FAK inh – FAK kinase inhibitors, primary screen, biochemical; Focal adhesion kinase 1 (Homo sapiens), Q05397; biochemical FAK kinase activity assay; inhibition, %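 (tested at 7 µM)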; 97,000 tested, 0.84% active; AID 727, 2007; in the data active = inhibition above about 19%;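 also: 0% = DMSO and 100% = reference compound high control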
Pyk2 oligo antag – antagonists of Pyk2 self-association, primary screen, Q293 cells, FERM NanoBiT luminescence, HTS. active compounds read low. 99,000 tested, 0.83% active. z-score (the deposit names both 25 µM and 10 µM);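 active = Z-score of -3 or lower, scaled per plate to the spread of control and sample wells; inactive = z-score above -3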;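 also: negative z-score means lost luminescence so less FERM oligomerization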
PostGolgi ctrl – growth inhibition of yeast control strain, primary screen, counter-screen for post-Golgi transport modulator project | efflux-deficient yeast background strain, growth absorbance A615, 16 h | inhibition, % at 10 µM | 98,000 tested, 5% active
PostGolgi yeast – phenotypic screen on post-Golgi transport, primary screen; AID 739, 2007; post-Golgi transport phenotypic cell assay; inhibition, % at 10 µM; 98,000 tested, 0.9% active;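 also: yeast cells grown in 1536-well plates; yeast grown about 18 h at 30C before absorbance read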
Numbers without * were called inactive. Hits are enriched below; roughly 6.9% of the tested compounds scored in any of these assays. Rule as the data show it, unless noted: active = inhibition above about 30%; inactive = the rest.

What do the screens show for `COc1ccc(CCNC(=O)Cn2cnc3c2c(=O)n(C)c(=O)n3C)cc1OC`?
Ecoli tolC: -12; FAK inh: -1; Pyk2 oligo antag: 0.18; PostGolgi ctrl: 0; PostGolgi yeast: -6

How did COc1ccc(C2=NN3C(C2)c2ccccc2OC32C(=O)N(C)c3ccccc32)cc1 (stereo unspecified) do in these assays?
FAK inh: -2; Pyk2 oligo antag: -0.06; PostGolgi ctrl: 30*; PostGolgi yeast: 4

How did Cc1ccc(S(=O)(=O)Nc2ccccc2F)cc1C(=O)NCCCN1CCCC1=O do in these assays?
Ecoli tolC: -7; Candida biofilm: 3; FAK inh: 6; Pyk2 oligo antag: 1.9; PostGolgi ctrl: -1; PostGolgi yeast: 5

What do the screens show for `CCOC(=O)c1c(C)[nH]c(C(=O)O)c1C`?
Ecoli tolC: -1; Pyk2 oligo antag: 0.01; PostGolgi ctrl: -2; PostGolgi yeast: 4

How did Cc1csc(-c2cnn(-c3ccccc3)c2NC(=O)c2cccc(C(F)(F)F)c2)n1 do in these assays?
FAK inh: -4; Pyk2 oligo antag: -0.06; PostGolgi ctrl: 34*; PostGolgi yeast: 25

Results for Cn1nnnc1SCSc1nnnn1C ?
Ecoli tolC: -20; Candida biofilm: 5; FAK inh: 1; Pyk2 oligo antag: -0.29; PostGolgi ctrl: 6; PostGolgi yeast: 2

How did CC1CCC2C(C1)c1sc(=O)[nH]c1SC2(C)C (stereo unspecified) do in these assays?
Ecoli tolC: 63*; Candida biofilm: 5; FAK inh: 2; Pyk2 oligo antag: -0.77; PostGolgi ctrl: 66*; PostGolgi yeast: 5

Results for CCOC(=O)c1c(-c2ccc(Cl)cc2)c(C#N)c(=O)n(N)c1N ?
FAK inh: -7; Pyk2 oligo antag: -0.32; PostGolgi ctrl: -3; PostGolgi yeast: 18

Results for COc1ccc(C(=O)NCCn2cc(SCC(=O)N3CCOCC3)c3ccccc32)cc1 ?
Ecoli tolC: 8; Candida biofilm: -2; FAK inh: 1; Pyk2 oligo antag: -0.56; PostGolgi ctrl: -1; PostGolgi yeast: 19

How did COC(=O)Nc1ccc(S(=O)(=O)N2CCN(C)CC2)cc1 do in these assays?
Ecoli tolC: -13; FAK inh: -4; Pyk2 oligo antag: -0.1; PostGolgi ctrl: -1; PostGolgi yeast: 4

Results for O=C(c1c[nH]c2ccccc12)C(O)C(c1ccccc1)N1CCOCC1 (stereo unspecified) ?
Ecoli tolC: -2; Candida biofilm: 7; FAK inh: 0; Pyk2 oligo antag: 0.5; PostGolgi ctrl: 7; PostGolgi yeast: -1

What do the screens show for `O=C(CCN1C(=O)c2ccccc2C1=O)N1CCC(c2ccccc2)C1` (stereo unspecified)?
Ecoli tolC: 8; Candida biofilm: 4; FAK inh: -1; Pyk2 oligo antag: 0.84; PostGolgi ctrl: 32*; PostGolgi yeast: -23

Results for CCC1CCCCN1Cc1ccc(OC)c(C)c1C (stereo unspecified) ?
Candida biofilm: 0; FAK inh: -1; Pyk2 oligo antag: 0.78; PostGolgi ctrl: -1; PostGolgi yeast: -2

What do the screens show for `Cc1ccc(S(=O)(=O)c2c(N)n(Cc3ccco3)c3nc4ccccc4nc23)cc1C`?
Candida biofilm: 1; FAK inh: -1; Pyk2 oligo antag: -1.7; PostGolgi ctrl: 6; PostGolgi yeast: -1

How did N#Cc1sc2nc(-c3cccs3)cc(-c3ccc(Cl)cc3)c2c1N do in these assays?
FAK inh: 2; Pyk2 oligo antag: -0.79; PostGolgi ctrl: 1; PostGolgi yeast: 9

How did CC(C)CC(=O)Nc1cc2nn(-c3ccccc3)nc2cc1Cl do in these assays?
Candida biofilm: 53*; FAK inh: 0; Pyk2 oligo antag: -0.26; PostGolgi ctrl: 5; PostGolgi yeast: -5

What do the screens show for `Cc1ccc(/C=C/C2=NN(Cc3ccccc3Cl)C(=O)CC2)cc1`?
Candida biofilm: 6; FAK inh: 1; Pyk2 oligo antag: -1.5; PostGolgi ctrl: 41*; PostGolgi yeast: -1

Results for O=C1NC(=O)C2(COC3(CCCC3)OC2)S1 ?
Ecoli tolC: -28; Candida biofilm: -1; FAK inh: 7; Pyk2 oligo antag: -0.42; PostGolgi ctrl: 35*; PostGolgi yeast: 4

How did COc1cc(C2=NOC(C(=O)NCc3ccc(F)cc3)C2)cc(OC)c1OC (stereo unspecified) do in these assays?
Ecoli tolC: 2; FAK inh: -2; Pyk2 oligo antag: -0.3; PostGolgi ctrl: 20; PostGolgi yeast: -7
